Measurements published in the EternaBench riboswitch data.

Test system: MS2 coat protein
Experiment: apparent Kd, MS2 coat protein; higher = weaker binding; RNA-MaP array; FMN 200 µM where present
How it was run: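 Two titrations, one without ligand and one with constant ligand, were run with SNAP-549-labelled MS2 coat protein from 0.7 or 1.5 nM, doubling to 3 µM. The targets were designs transcribed by stalled E. coli RNA polymerase on Illumina sequencing-chip clusters, in 100 mM Tris-HCl pH 7.5, 80 mM KCl, 4 mM MgCl2, BSA, DTT, yeast tRNA and Tween-20. The apparent Kd is the median of filtered per-cluster binding-curve fits, with green signal normalised to red-channel RNA signal and control-cluster median Fmax.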

[1] = designed as: OFF switch for flavin mononucleotide, no ligand
[2] = ligand present: flavin mononucleotide, designed as: OFF switch for flavin mononucleotide
[3] = designed as: ON switch for flavin mononucleotide, no ligand
[4] = ligand present: flavin mononucleotide, designed as: ON switch for flavin mononucleotide

Row | Sequence | apparent Kd [1] | apparent Kd [2] | apparent Kd [3] | apparent Kd [4]
1 | CAGUGCAAUGUAGGAUAUGCUCAGGAAUACUGAGCAGAAGGACAUGAGGAUCACCCAUGUACUAUGAAAGAUAAUAAAGCACUG | 13.5 nM | 18.2 nM | – | –
2 | AGCUACGUUUCGUAGCAGUGUCAUCGAGAAGGCCUCAUAACAUGAGGAUCACCCAUGUUUGCAUGGGAGGAUAUCGAUGAUACA | – | – | 206 nM | 56.4 nM
3 | UUCAUCAAUGAAGGAUAUCUAUGUCCAACAUGAGGAUCACCCAUGUUGAGGAUCACCUAUGUGUAGGAGAAGGUCAAUAUAACU | – | – | 8.56 nM | 8.54 nM
4 | UUGGAGAUAGGAUAUACGAGGAGAGUAGAGGGAAGGUGAUGACAUGAGGAUCACCCAUGUAGAAGGAUCAGGAG | 155 nM | 100 nM | – | –
5 | CUAUGGGCAGGAUAUGCAUAUCGGGAGUGGUCGCAAGCGUUACAUGAGGAUCACCCAUGUAGAAGGGCCGCGUC | 18.9 nM | 20.4 nM | – | –
6 | AAUUAAUUAAUACAUGAGGAUCACCCAUGUAAUUAUUAGAUCAAGGAUAUCAGCUCGUUUAGAGCUGAGAAGGUGAUCACAUGU | – | – | 373 nM | 109 nM
7 | ACAUGAGGAUCACCCAUGUAGAGUGAAGAAGGUAGAUACUUGUGACUCUCCCAUGUACAUAGGACUGAGGAUAUUCUAAUAAUU | – | – | 24.2 nM | 20.9 nM
8 | GCUUGUGAAGGAUAUACUGGCGGCAUGCGCUCGACACGCGCACAUGAGGAUCACCCAUGUAGAAGGUCAAACGU | 17.2 nM | 17.7 nM | – | –
9 | GUGCACAUUCGAGGAUAUCGGAGAGGACUCCUUCGAGAAGGCGAUUCGUGCCGUGUUAUUCUGGACAUGAGGAUCACCCAUGUG | – | – | 45 nM | 28.7 nM
10 | CUGUAUGAUGUAGGAUAUACUUUAAUAUUGUAAGUAGAAGGACAUGAGGAUCACCCAUGUAUAUAAAUUUUAAUUAUUUUUGCG | 51.2 nM | 39.3 nM | – | –
11 | AGCAUGCUAGGAUAUACGAAACAUUAGGGUUCGUCGUAUGAACAUGAGGAUCACCCAUGUAGAAGGAGCGUGCA | 18 nM | 36.2 nM | – | –
12 | CGGAUGUGAGGAUAUACAUGAGGAUCACCCAUGUGAGCCAGCUAGAUGACUGGCUCGUGUAGAAGGCACGUCUG | 13.5 nM | 29.3 nM | – | –
13 | UAUCCACAUGAGGAUCACCCAUGUGAGGAUAUGUCCAUAUUCGGCAAAUCGGAUAUGGACAGAAGGCACACCGG | 36.9 nM | 103 nM | – | –
14 | GGAUCGAGUGUGAGGAUAUACCACUGGAUACAGUGGUAGAAGGCACAUGAGGAUCACCCAUGUCUCUACGAUCC | 16.1 nM | 51.8 nM | – | –
15 | GUACUGUAGUGAGGAUAUACGAGAUCGAUAGAUCGGCGAUCCAUUUAUACAUGAGGAUCACCCAUGUAGAAGGCACUUCAGUAC | 5.62 nM | 56.6 nM | – | –
16 | CAUUAAUUCAUUAUAGUAAUUAUACAGGAUAUGUUACAUGAGGAUCACCCAUGUAUUCAUGGUAUACAGAAGGGUAAUACUAGA | 12.6 nM | 13.9 nM | – | –
17 | CUUUCGUGAGGAUAUCAGUAGUAAAAUAAUAAAAUUACUACUGAGAAGGCACAUGAGGAUCACCCAUGUUCCUC | 24.4 nM | 134 nM | – | –
18 | CCGGAAACGGGUAGCUGACAUGAGGAUCACCCAUGUGAAUCACAGGAUAUGGAUCCUAAUUGGAUCCAGAAGGGUGUCAGCUAC | – | – | 1020 nM | 125 nM
19 | CGGCUGCUACGCCAGCUCGACGCACAGGAUAUGCUGUUACAUGAGGAUCACCCAUGUGGCCAAGAGCAGAAGGGUGAUUCGCGA | – | – | 33.6 nM | 35 nM
20 | AAUUAUUAUUGAGGAUAUCGUAUUGAAACAAUACGAGAAGGCGGAAUAAACAUGAGGAUCACCCAUGUGAGCCUGAUGCUUAUG | 25 nM | 36.1 nM | – | –
21 | AAGGAUAGAGGAUAUACAUAGAUACAGAUUCGUGUAGAACUACAUGAGGAUCACCCAUGUAGAAGGCUAUCCUA | 16.8 nM | 46 nM | – | –
22 | UCGGUGACAGGAUAUACAUGAGGAUCACCCAUGUUAAGAAGAGAAAGGGCAGGAAGAGGUAGAAGGGUCGCUGU | 51.7 nM | 69 nM | – | –
23 | UUUAUGGGACAGAAGGGCAUUUACAUGAGGAUCACCCAUGUUCAUCAUUGCAGGAUAUGUAUAACAUGAGGAUCACCUAUGUAC | – | – | 604 nM | 106 nM
24 | UGUCGGAGCAGAGGAUAUUACAUGAGGAUCACCCAUGUAAGAACCAAUAGCUGGAAACAGCAAUGUAAGAAGGCUGCUCCGACA | 5.27 nM | 15.9 nM | – | –
25 | GGGUACAUCGGAGGAUAUCACGUAAAUACAUGAGGAUCACCCAUGUCGAUGGAGACAUCGGAGAUUGAGAAGGCCGAUGUACCG | – | – | 7.6 nM | 5.33 nM
26 | GGUGCGUAUGUGAGGAUAUGCUGGUCCUUGGAUCGGCAGAAGGCACAUGAGGAUCACCCAUGUGGUGUCGUACG | 59.6 nM | 228 nM | – | –
27 | AACGCAGAAAUCGCAAUACAUGAGGAUCACCCAUGUAGAUCACAGGAUAUGGUCUAGUCAGUGGUCCAGAAGGGUGAUCAGAAC | – | – | 66.4 nM | 38.6 nM
28 | GAUACACAUGAGGAUCACCCAUGUCGUAUGACAUGAGGAUAUGUACAGACUUCGGUCUGUACAGAAGGCAUGUGUC | – | – | 115 nM | 199 nM

Row | Sequence | apparent Kd [1] | apparent Kd [2] | apparent Kd [3] | apparent Kd [4]
29 | AAAAAAAAAAGAGAGGAUAUCCAAAAAAAAACAUGAGGAUCACCCAUGUAAAAAAAAAAAAAAUGGGAGAAGGCUCAAAAAAAAAA | – | – | 89.7 nM | 23.2 nM
30 | AGCUACGUUUCGUAGCAGUGUCAUCGAGAAGGCUCAUAAACAUGAGGAUCACCCAUGUAAACAUGGGAGGAUAUCGAUGAUACA | – | – | 39.6 nM | 6.5 nM
31 | CACGGAAACGUGAAACGUAGCAUACGAGAAGGCUGAUCCACGACAUGAGGAUCACCCAUGUAGUUAGAGGAUAUUGGAUGCUAC | – | – | 57.7 nM | 12.2 nM
32 | GGUGAAGCAGGAUAUGUGCCGAUAUACAUGAGGAUCACCCAUGUCAUGUAGGAACCGCGUAUAGAAGGGCUUCACC | 39.2 nM | 67.1 nM | – | –
33 | CAUAUACAUGAGGAUCACCCAUGUGAGGAUAUGCUUUAUUAUUAUUAUUAUUAUUGUUGCAGAAGGUACAUUAC | 24.2 nM | 20.6 nM | – | –
34 | AUUGGUUAAGGAUAUCCCUUAGCAGACAUGAGGAUCACCCAUGUCGUCAUGAGGCCAGGCGGAGAAGGUGACUAAU | 55.4 nM | 35.8 nM | – | –
35 | CCCUUUAGAGGAUAUACAUGAGGAUCACCCAUGUCUUGGGUCCGGCCUGAUCUGGUACGUAGAAGGCUGUUGGU | 187 nM | 158 nM | – | –
36 | GGGCGUGAAGGAUAUACAUGAGGAUCACCCAUGUGGGAGGAGAAUGGUGAGGAGGCUGGUAGAAGGUCAGGAGG | 47.9 nM | 45.8 nM | – | –
37 | CUGCCUUAUGAGAAGGCGAUCAUGAAACAUGAUCGAGGAUAUCAUGUAAACAUGAGGAUCACCCAUGUAUGGGUAUUAUGGUAG | – | – | 529 nM | 74.5 nM
38 | CUAUGGCAAGGAUAUCUUGGCUAGAACAUGAGGAUCACCCAUGUCUACUGUACUAAUAUCGGAGAAGGUGCUAGAA | 27.6 nM | 19.1 nM | – | –
39 | GGGUACAUCGGAGGAUAUCAUGUAAAUACAUGAGGAUCACCCAUGUCGAUGGAGACAUCGGAGAGUGAGAAGGCCGAUGUACCG | – | – | 257 nM | 13.3 nM
40 | GUAUAUCACUUAGGAUAUCUGUAAUUUAUUGAAACAUGAGGAUCACCCAUGUUCAUAAAUUUAUAGGAGAAGGGAGUGAUAUAC | – | – | 4.19 nM | 4.24 nM
41 | UAAUAAUAAUAAUACCAGUUUACAUGAGGAUCACCCAUGUAUAAGGAUAUGCAGUGGAAUACACUGCAGAAGGUAUACAUCUGG | 18.8 nM | 35.9 nM | – | –
42 | AGUGCUAUGUAGAAGGCAGAUCUGAUUCAGAUCUGAGGAUAUACAUGAGGAUCACCCAUGUUAUGCACCAGCACGAGAGUGCAU | 20 nM | 98 nM | – | –
43 | AAAAUCUAUUGAGGAUAUCGUUCUUAAAGAGAAUGAGAAGGCAAACAAUCAUGAGGACAUGAGGAUCACCCAUGUUGUGACCAU | – | – | 19.9 nM | 10.3 nM
44 | ACAGAUCCUGACAUGAGGAUCACCCAUGUUAGAUUGUUAUGUCAGGAUAUUAUCUGGCAACCAGAUGAGAAGGGACGAUCUGUG | – | – | 240 nM | 15.5 nM
45 | UCAAAGAGAUCGAAUGGGAGGCGUAAGGAUAUGCACAUGAGGAUCACCCAUGUCUACGAAAGUAGGCAGAAGGUACGCGGGAUU | – | – | 315 nM | 34.2 nM
46 | AAUAACAGAGGAUAUACUGUUUUAUGUGUUUGUUAUUUUAAACAUGAGGAUCACCCAUGUAGAAGGCUGAGUAA | 27.4 nM | 27 nM | – | –
47 | AAGUAGGGAGGAUAUACAUGGAUAUACAUUCAUGUGGACCUACAUGAGGAUCACCCAUGUAGAAGGCCCUAAUA | 37.1 nM | 43.5 nM | – | –
48 | UUGCCUCAGAACAUGAGGAUCACCCAUGUGCUGCGGGCAACGUAGGAUAUGAUGGUACGCUACCAUCAGAAGGAUGAUGGUACC | – | – | 5.51 nM | 4.99 nM
49 | GGUACUCAAAGAGUACCAAUACGAACAUGAGGAUCACCCAUGUAGGAUAUGCUACUCACAGAGUAGCAGAAGGACAUGUGCCUA | 20.8 nM | 136 nM | – | –
50 | CUGAGGCUAGGAUAUACGUGAGGUUAGUUGCGAAGCGCUUGACAUGAGGAUCACCCAUGUAGAAGGAGCGGCUU | 22.6 nM | 28.9 nM | – | –
51 | UCUAGACAUGAGGAUCACCCAUGUGAGGAUAUGAUGCGAUCGUCGAAAGACGAUAGCAUCAGAAGGCACAAAUG | 66.5 nM | 200 nM | – | –
52 | UGAUAGGACAGAGGAUAUACGGCUAGGAGAUACUAGCUACUAUUCCUCACAUGAGGAUCACCCAUGUAGAAGGCUGUCCUAUCU | 16.9 nM | 148 nM | – | –
53 | ACCAGAACAUGAGGAUCACCCAUGUAUCUAUACCAAGCGACACAGGAUAUACAAAGCGAAAGCGGGUAGAAGGGUGAUCAUGCA | – | – | 63.5 nM | 182 nM
54 | AGGUAGCAAGGAUAUACAACUUUGGGCACUGCCUCUUGGAGACAUGAGGAUCACCCAUGUAGAAGGUGCAGGCC | 13.2 nM | 33.9 nM | – | –
55 | GCCUUAUCAGUCAGGAUAUACAAUAAAAUAAUUAAGUAGAAGGGACAUGAGGAUCACCCAUGUACAUUACAUUG | 18.6 nM | 53.5 nM | – | –
